Data as given in publication PMC6379856 (ACS Chemical Biology, 2019).

Tests used:
PLA2G16 [1] = target: T1, PLA2G16 (Homo sapiens, UniProt P53816); assay: Competitive ABPP with probe MB064, cytosol proteome of transfected HEK293T cells; type: biochemical
T1 sequence (P53816 1-162): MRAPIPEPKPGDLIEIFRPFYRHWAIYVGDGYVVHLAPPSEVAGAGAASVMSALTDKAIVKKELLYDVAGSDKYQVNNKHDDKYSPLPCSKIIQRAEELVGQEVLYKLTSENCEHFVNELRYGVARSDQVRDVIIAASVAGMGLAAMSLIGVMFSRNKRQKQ

RARRES3 = target: T2, RARRES3 (Homo sapiens, UniProt Q9UL19); assay: as above; type: biochemical
T2 sequence (Q9UL19 1-164): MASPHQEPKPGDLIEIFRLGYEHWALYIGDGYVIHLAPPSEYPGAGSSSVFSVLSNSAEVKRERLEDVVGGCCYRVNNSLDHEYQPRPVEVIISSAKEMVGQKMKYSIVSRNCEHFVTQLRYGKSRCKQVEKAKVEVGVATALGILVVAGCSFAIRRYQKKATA

[2] = test system: endogenously expressed serine hydrolases in mouse brain; assay: Competitive gel-based ABPP in mouse brain proteomes with FP-TAMRA and MB064; type: biochemical
Summary of the method: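 Mouse brain membrane and cytosol proteomes were treated with DMSO or test compound at 10 µM. Each was then labelled with MB064 or FP-TAMRA and resolved by SDS-PAGE with fluorescent scanning. Coomassie staining served as the protein loading control.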

endogenous PLA2G16 = target: T3, endogenous PLA2G16 (Mus musculus, UniProt Q8R3U1); assay: Competitive ABPP with MB064 in cytosol proteome of mouse WAT and BAT; type: biochemical; settings: 10 μM
T3 sequence (Q8R3U1 1-162): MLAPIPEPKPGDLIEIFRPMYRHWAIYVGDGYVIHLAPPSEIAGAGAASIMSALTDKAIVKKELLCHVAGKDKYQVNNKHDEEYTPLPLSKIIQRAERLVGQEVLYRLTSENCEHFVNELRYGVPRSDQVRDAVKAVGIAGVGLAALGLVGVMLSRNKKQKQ
Summary of the method: (§1)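 Cytosol proteomes from freshly isolated mouse white and brown adipose tissue were preincubated with test compound (10 µM) or DMSO. They were then labelled with probe MB064, resolved by SDS-PAGE and fluorescence-scanned. The gels were Western blotted with an anti-PLA2G16 antibody to locate native PLA2G16.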

[3] = test system: other proteins in brown and white adipose tissue; type: biochemical, mouse; settings: 10 μM, probe MB064
Summary of the method: as §1

iNAT = target: T4, iNAT (Homo sapiens, UniProt Q96KN8); assay: Competitive ABPP with probe MB064, cytosol proteome of transfected HEK293T cells; type: biochemical
T4 sequence (Q96KN8 1-279): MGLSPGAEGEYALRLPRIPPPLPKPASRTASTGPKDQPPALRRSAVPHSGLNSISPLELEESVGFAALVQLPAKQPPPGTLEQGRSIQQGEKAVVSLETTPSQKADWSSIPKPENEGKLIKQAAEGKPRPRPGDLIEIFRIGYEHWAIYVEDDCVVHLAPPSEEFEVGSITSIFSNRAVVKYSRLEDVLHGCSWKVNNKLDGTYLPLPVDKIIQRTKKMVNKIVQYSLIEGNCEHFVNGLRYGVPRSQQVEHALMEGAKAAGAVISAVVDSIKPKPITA

PLA2G16 [4] = target: T1, PLA2G16; assay: PC-A2 fluorescent substrate assay; type: biochemical
Summary of the method: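 HEK293T cells overexpressing human PLA2G16 supplied the cytosol proteome used as enzyme source. Test compound was tested over a concentration range in the fluorescent PC-A2 phospholipid substrate assay. Dose–response curves were generated (n = 3).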

[5] = test system: U2OS cells transfected with human PLA2G16; type: cell-based; settings: 10 μM, 4 or 8 h, serum-free, in situ
Summary of the method: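 U2OS cells transfected with human PLA2G16 were exposed in situ, under serum-free conditions, to DMSO vehicle or test compound at 10 µM for 4 or 8 h. Arachidonic acid levels were then measured. Significance was assessed by Student's t-test.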

HepG2 cells = assay: Oleic acid-induced lipid droplet formation; type: cell-based, human; settings: 10 μM, 24 h, oleic acid 100 μM
Summary of the method: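 HepG2 cells were given oleic acid (100 µM, 24 h) to induce steatosis and treated in situ with test compound (10 µM, 24 h). Lipid droplets were stained with Adipored. Significance was assessed by Student's t-test.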

Structure (SMILES) | PLA2G16 labeling by MB064 (library screen) (PLA2G16 [1]; inhibitor at 10 μM, competitive ABPP) | IC50 (RARRES3) [nM] | labeling of proteins in mouse brain targeted by FP-TAMRA or MB064 ([2]; 10 μM, mouse brain membrane and cytosol proteome) | labeling of native PLA2G16 by MB064 (endogenous PLA2G16) | labeling of other proteins in brown and white adipose tissue [3] | increase in potency compared to compound 1 in the ABPP-assay (PLA2G16 [1]; PLA2G16) [fold] | IC50 (iNAT) [nM] | Ki (PLA2G16 [4]) [nM] | selectivity over brain serine hydrolases ([2]; gel-based ABPP assay (Figure S7)) | PLA2G16-induced increase in arachidonic acid [5] | lipid droplet formation induced by oleic acid (HepG2 cells)
O=C(CCc1ccc(Cl)cc1)C(=O)NCCc1ccccc1 [Compound 1, 4-(4-chlorophenyl)-2-oxo-N-phenethylbutan-amide] | almost completely abolished | 631 | did not reduce the labeling of any proteins | completely abolished | not affected |  |  |  |  |  | 
O=C(CCCc1ccccc1)C(=O)NCCc1ccc(Oc2ccc(C(F)(F)F)cn2)cc1 [LEI110, 2-oxo-5-phenyl-N-(4-((5-(trifluoromethyl)pyridin-2-yl)oxy)-phenethyl)pentanamide] |  | 158 |  | completely abolished | not affected | 10 | 25.1 | 20 | selective | almost completely abolished | reduction in lipid droplet formation
